Measured values taken from ChEMBL document CHEMBL1132941, “Structure-activity study on the in vitro antiprotozoal activity of glutathione derivatives” (2000).
pEC50, pIC50: −log10 of the molar value. Activity calls are given as the source filed them. No cut-off for these calls is given here.

Columns and labels:
Trypanosoma brucei [1] = assay: Compound is evaluated for antiparasitic brucei trypomastigotes percent inhibition is given in parentheses; format: functional; settings: read-out: ED50 (the source's name)
Outline: (§1)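 T. brucei S427 bloodstream trypomastigotes in HMI-18 + 20% HIFCS, seeded at 2 × 10⁵/mL mixed with equal volume of compound. Compound given as a 3-fold dilution series from 30 µM top, triplicate, 3 days at 37 °C, 5% CO₂. Growth measured by tetrazolium colorimetric assay on day 3 and expressed as % inhibition versus untreated control. Pentamidine serves as positive control.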

K562 = assay: Tested for cytotoxicity in human K562 cells; format: functional; settings: read-out: ID50 (the source's name)
Outline: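 K562 human CML cells in RPMI + 10% fetal calf serum at 37 °C, 5% CO₂, humidified. Exposed to compound for 5 days. Viability read by the semi-automated NCI MTT-type (Mosmann) tetrazolium assay, run by an external institute.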

Leishmania donovani [2] = assay: Evaluated for antiparasitic activity against Leishmania donovani; NA is Not active.; format: functional, organism-based
Outline: (§2)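 L. donovani (strain MHOM/ET/67/L82) amastigotes from hamster passage, used to infect starch-elicited peritoneal macrophages from female CD1 mice (4 × 10⁴/well, RPMI-1640 + 10% HIFCS) at 10:1 after 24 h adherence. Drug given as a 3-fold dilution series, top concentration ~30 µM, quadruplicate, 5 days. Read-out is % macrophages cleared of amastigotes versus untreated control. Sodium stibogluconate serves as control.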

Trypanosoma cruzi [3] = assay: Evaluated for antiparasitic activity against Trypanosoma cruzi amastigotes; NA is Not active.; format: functional, organism-based
Outline: (§3)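 T. cruzi (strain MHOM/BR/OO/Y) trypomastigotes, MDCK-derived, used to infect starch-elicited peritoneal macrophages from female CD1 mice (4 × 10⁴/well, RPMI-1640 + 10% HIFCS) at 5:1 after 24 h. Drug given as a 3-fold dilution series up to ~30 µM, quadruplicate, 3 days. Activity is scored as % macrophages cleared of amastigotes relative to untreated control. Nifurtimox serves as control.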

Trypanosoma brucei [4] = assay: Evaluated for antiparasitic activity against brucei trypomastigotes; NA is Not active.; format: functional, organism-based; outline: as §1
Leishmania donovani [5] = assay: Evaluated for antiparasitic activity against Leishmania donovani; format: functional; outline: as §2
Trypanosoma brucei [6] = assay: Evaluated for antiparasitic activity against brucei trypomastigotes; format: functional; settings: read-out: ED50 (the source's name); outline: as §1
Leishmania donovani [7] = assay: Compound is evaluated for antiparasitic activity against Leishmania donovani; format: functional; outline: as §2
Trypanosoma cruzi [8] = assay: Compound is evaluated for antiparasitic activity against Trypanosoma cruzi; format: functional; outline: as §3
Trypanosoma cruzi [9] = assay: Compound is evaluated for antiparasitic activity against Trypanosoma cruzi amastigotes; format: functional; outline: as §3
Trypanosoma cruzi [10] = assay: Compound is evaluated for antiparasitic activity against Trypanosoma cruzi amastigotes.; format: functional; outline: as §3

SMILES	pEC50 (Trypanosoma brucei [6])	pIC50 (K562)	NA (Leishmania donovani [2])	NA (Trypanosoma cruzi [3])	also measured
COC(=O)CNC(=O)C(CSCc1ccc(Br)cc1)NC(=O)CCC(NC(=O)OCc1ccccc1)C(=O)OC (stereo not given)	–	4.78	–	–	pEC50 (Trypanosoma brucei [1]): < 4.52
NC(=O)CNC(=O)C(CSCc1ccc(Br)cc1)NC(=O)CCC(NC(=O)OCc1ccccc1)C(=O)O (stereo not given)	–	< 4.30	inactive	inactive	NA (Trypanosoma brucei [4]): inactive
CCCCCCCCOC(=O)CNC(=O)C(CSc1ccc([N+](=O)[O-])cc1[N+](=O)[O-])NC(=O)CCC(NC(=O)OCc1ccccc1)C(=O)OCCCCCCCC (stereo not given)	–	4.61	–	–	ED50 (Leishmania donovani [5]): > 50 µM
NC(=O)CNC(=O)C(CSCc1ccc(Br)cc1)NC(=O)CCC(N)C(N)=O (stereo not given)	–	< 4.30	–	inactive	NA (Trypanosoma brucei [4]): inactive; Inhibition (Leishmania donovani [7]): 4%
COC(=O)CNC(=O)C(CSCc1ccc(Br)cc1)NC(=O)CCC(N)C(=O)OC (stereo not given)	–	< 4.30	–	inactive	NA (Trypanosoma brucei [4]): inactive; Inhibition (Leishmania donovani [7]): 8.7%
O=C(CCC(NC(=O)OCc1ccccc1)C(=O)OC1CCCCC1)NC(CSc1ccc([N+](=O)[O-])cc1[N+](=O)[O-])C(=O)NCC(=O)OC1CCCCC1 (stereo not given)	6.72	4.80	–	–	ED50 (Trypanosoma cruzi [8]): 3 µM
N[C@@H](CCC(=O)N[C@@H](CSCc1ccc(Br)cc1)C(=O)NCC(=O)O)C(=O)O	< 4.52	< 4.30	inactive	inactive	–
COC(=O)CNC(=O)C(CSCc1ccc(Br)cc1)NC(=O)CCC(NC(=O)OCc1ccccc1)C(=O)O (stereo not given)	–	< 4.30	inactive	inactive	NA (Trypanosoma brucei [4]): inactive
CCCCCCOC(=O)CNC(=O)C(CSc1ccc([N+](=O)[O-])cc1[N+](=O)[O-])NC(=O)CCC(NC(=O)OCc1ccccc1)C(=O)OCCCCCC (stereo not given)	5.24	< 4.30	–	–	ED50 (Trypanosoma cruzi [8]): < 50 µM; ED50 (Leishmania donovani [5]): > 50 µM
CCCCOC(=O)CNC(=O)C(CSc1ccc([N+](=O)[O-])cc1[N+](=O)[O-])NC(=O)CCC(NC(=O)OCc1ccccc1)C(=O)OCCCC (stereo not given)	5.97	4.66	–	–	ED50 (Leishmania donovani [5]): > 30 µM
O=CNC(CCC(=O)NC(CSCc1ccc(Br)cc1)C(=O)NCC(=O)O)C(=O)O (stereo not given)	–	< 4.30	inactive	–	NA (Trypanosoma brucei [4]): inactive; Inhibition (Trypanosoma cruzi [9]): 11%
COC(=O)CNC(=O)C(CSCc1ccc(Br)cc1)NC(=O)CCC(NC=O)C(=O)OC (stereo not given)	–	< 4.30	inactive	–	NA (Trypanosoma brucei [4]): inactive; Inhibition (Trypanosoma cruzi [10]): 12%

Second part, led by results:

pEC50 (Trypanosoma brucei [6])	SMILES	pIC50 (K562)	NA (Leishmania donovani [2])	NA (Trypanosoma cruzi [3])	also measured
5.49	COC(=O)CNC(=O)C(CSC(=O)OCc1ccccc1)NC(=O)CCC(NC(C)=O)C(=O)OC (stereo not given)	< 4.30	–	–	–
4.77	COC(=O)CNC(=O)C(CSC(=O)OCc1ccccc1)NC(=O)CCC(NC(=O)OCc1ccccc1)C(=O)OC (stereo not given)	5.90	–	–	–
< 4.52	NC(=O)CNC(=O)C(CSCc1ccc(Br)cc1)NC(=O)CCC(NC(=O)OCc1ccccc1)C(N)=O (stereo not given)	< 4.30	inactive	inactive	–
5.22	CCCOC(=O)CNC(=O)C(CSc1ccc([N+](=O)[O-])cc1[N+](=O)[O-])NC(=O)CCC(NC(=O)OCc1ccccc1)C(=O)OCCC (stereo not given)	4.75	–	–	ED50 (Leishmania donovani [5]): > 30 µM
< 4.52	O=C(O)CNC(=O)C(CSCc1ccc(Br)cc1)NC(=O)CCC(NC(=O)OCc1ccccc1)C(=O)O (stereo not given)	< 4.30	inactive	inactive	–
5.72	CCCCOC(=O)CNC(=O)C(CSCc1ccc(Br)cc1)NC(=O)CCC(NC(=O)OCc1ccccc1)C(=O)OCCCC (stereo not given)	4.78	–	–	Inhibition (Leishmania donovani [7]): 68%
> 4.52	NC(=O)CNC(=O)C(CSCc1ccc(Br)cc1)NC(=O)CCC(N)C(=O)O (stereo not given)	< 4.30	inactive	inactive	–
< 4.52	COC(=O)CNC(=O)C(CSCc1ccc(Br)cc1)NC(=O)CCC(N)C(=O)O (stereo not given)	< 4.30	inactive	inactive	–
< 4.52	CC(=O)NC(CCC(=O)NC(CSCc1ccc(Br)cc1)C(=O)NCC(=O)O)C(=O)O (stereo not given)	< 4.30	inactive	inactive	–
4.79	COC(=O)CNC(=O)C(CSc1ccc([N+](=O)[O-])cc1[N+](=O)[O-])NC(=O)CCC(NC(=O)OCc1ccccc1)C(=O)OC (stereo not given)	4.63	–	–	ED50 (Leishmania donovani [5]): > 30 µM
